Test results published in ChEMBL document CHEMBL5512642, “Novel triterpenoid pyrones, phthalimides and phthalates are selectively cytotoxic in CCRF-CEM cancer cells - Synthesis, potency, and mitochondrial mechanism of action” (Eur J Med Chem, 2024).
The source made the active and inactive calls. The calls are words filed in the database; no cut-off is given here.

How the values were obtained:
[1] = system: CCRF-CEM; test: Cytotoxicity against human CCRF-CEM cells assessed as reduction in cell viability incubated for 72 hrs by MTS assay; assay type: functional, cell-based
[2] = Plasma protein binding in human assessed as fraction bound at 10 uM by rapid equilibrium dialysis based RF-MS analysis; assay type: ADME, cell-free; conditions: read-out: PPB (converted)
Outline: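 Human plasma protein binding measured by equilibrium dialysis and reported as percent fraction bound. Run in triplicate.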

[3] = system: CCRF-CEM; test: Antimitotic activity against human CCRF-CEM cells assessed as decrease in cell division at 5 times of IC50; assay type: functional, cell-based
Outline: (§1)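 Mitotic fraction scored with the pH3 Ser10 marker and DNA synthesis with BrdU incorporation. For transcription, cells received a short BrU pulse after the 24 h pre-incubation. Read by flow cytometry against untreated cells.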

[4] = Cytotoxicity against human K562-Tax cells assessed as reduction in cell viability incubated for 72 hrs by MTS assay; assay type: functional, cell-based
[5] = system: CCRF-CEM; test: Induction of apoptosis in human CCRF-CEM cells assessed as viable cells at 1 time IC50 incubated for 24 hrs by Annexin V and propidium iodide staining based flow cytometry analysis (reference value: 98%); assay type: functional
[6] = system: CCRF-CEM; test: Induction of apoptosis in human CCRF-CEM cells assessed as necrotic cells at 5 time IC50 incubated for 24 hrs by Annexin V and propidium iodide staining based flow cytometry analysis (reference value: 0.; assay type: functional
[7] = system: CCRF-CEM; test: Induction of apoptosis in human CCRF-CEM cells assessed as reduction in caspase-3 expression at 5 time of IC50 incubated for 24 hrs by Western blot analysis; assay type: functional, cell-based
Outline: (§2)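 Lysate 20 µg protein per lane on SDS-PAGE, transferred to nitrocellulose, blocked in 5% BSA/TBS-Tween. Probed overnight at 4 °C with anti-caspase-3, Bcl-2, Bcl-XL, β-actin, then HRP secondary 1 h. ECL chemiluminescence detection.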

[8] = system: CCRF-CEM; test: Induction of apoptosis in human CCRF-CEM cells assessed as early apoptotic cells at 1 time IC50 incubated for 24 hrs by Annexin V and propidium iodide staining based flow cytometry analysis (reference value: 1.4%); assay type: functional
[9] = system: K562; test: Cytotoxicity against human K562 cells assessed as reduction in cell viability incubated for 72 hrs by MTS assay; assay type: functional, cell-based; conditions: K562, 72 h
[10] = system: A549; test: Cytotoxicity against human A549 cells assessed as reduction in cell viability incubated for 72 hrs by MTS assay; assay type: functional, cell-based; conditions: A549, 72 h
[11] = system: CCRF-CEM; test: Induction of apoptosis in human CCRF-CEM cells assessed as late apoptotic cells at 1 time IC50 incubated for 24 hrs by Annexin V and propidium iodide staining based flow cytometry analysis (reference value: 0.5%); assay type: functional
[12] = system: CCRF-CEM; test: Induction of apoptosis in human CCRF-CEM cells assessed as reduction in Bcl-XL expression at 5 time of IC50 incubated for 24 hrs by Western blot analysis; assay type: functional, cell-based; outline: as §2
[13] = system: CCRF-CEM; test: Induction of apoptosis in human CCRF-CEM cells assessed as early apoptotic cells at 5 time IC50 incubated for 24 hrs by Annexin V and propidium iodide staining based flow cytometry analysis (reference value: 1.4%); assay type: functional
[14] = Stability in human plasma assessed as compound remaining measured 120 mins by RF-MS analysis; assay type: ADME, cell-free; conditions: read-out: Stability
Outline: (§3)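 Compounds incubated in human plasma in vitro for up to 2 h. Percent remaining sampled at 15, 30, 60 and 120 min. Run in triplicate.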

[15] = system: CCRF-CEM; test: Induction of mitochondrial membrane potential loss in human CCRF-CEM cells assessed as cells with depolarized mitochondria (P2 gate) by measuring green fluorescence intensity at 1 time IC50 incubated for 24 hrs by JC-1 staining based flow cytometry (reference value: 2.1%)
[16] = Efflux ratio of apparent permeability across basolateral to apical side over apical to basolateral side in MDCK-MDR1 cells; assay type: ADME, cell-based, Canis lupus familiaris; conditions: dog
Outline: (§4)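 Caco-2 and MDCK-MDR1 monolayers; transport measured in both directions, apical→basolateral and basolateral→apical. Efflux ratio taken from the two directions; ER > 2 counted as active efflux. Compound recovery reported. Cell-based permeability runs done in duplicate.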

[17] = system: HCT-116; test: Cytotoxicity against human HCT-116 cells assessed as reduction in cell viability incubated for 72 hrs by MTS assay; assay type: functional, cell-based; conditions: HCT-116, 72 h
[18] = Metabolic stability in human liver microsomes assessed as compound remaining at measured at 60 mins in presence of NADPH by RF-MS analysis; assay type: ADME, Microsome; conditions: read-out: Stability
Outline: (§5)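 Human liver microsomes with NADPH cofactor to assess phase I oxidation. Compound remaining sampled at 15, 30 and 60 min; intrinsic clearance derived and categorized. Run in triplicate.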

[19] = Metabolic stability in human liver microsomes assessed as compound remaining at measured at 15 mins in presence of NADPH by RF-MS analysis; assay type: ADME, Microsome; conditions: read-out: Stability; outline: as §5
[20] = Cytotoxicity against human MRC5 cells assessed as reduction in cell viability incubated for 72 hrs by MTS assay; assay type: toxicity, cell-based
[21] = Stability in human plasma assessed as compound remaining measured 30 mins by RF-MS analysis; assay type: ADME, cell-free; conditions: read-out: Stability; outline: as §3
[22] = system: CCRF-CEM; test: Induction of apoptosis in human CCRF-CEM cells assessed as necrotic cells at 1 time IC50 incubated for 24 hrs by Annexin V and propidium iodide staining based flow cytometry analysis (reference value: 0.1%); assay type: functional
[23] = Efflux ratio of apparent permeability across basolateral to apical side over apical to basolateral side in human Caco-2 cells; assay type: ADME, cell-based; outline: as §4
[24] = Apparent permeability of the compound across apical to basolateral side in MDCK-MDR1 cells assessed as compound recovery at 10 uM incubated for 1 hr by RF-MS analysis; assay type: ADME, cell-based, Canis lupus familiaris; conditions: dog, read-out: Activity; outline: as §4
[25] = Apparent permeability of the compound in MDCK-MDR1 cells at 10 uM incubated for 1 hr by RF-MS analysis; assay type: ADME, cell-based, Canis lupus familiaris; conditions: dog; outline: as §4
[26] = system: CCRF-CEM; test: Induction of mitochondrial membrane potential loss in human CCRF-CEM cells assessed as cells with depolarized mitochondria (P2 gate) by measuring green fluorescence intensity at 5 time IC50 incubated for 24 hrs by JC-1 staining based flow cytometry (reference value: 2.1%)
[27] = Apparent permeability of the compound in human Caco-2 cells; assay type: ADME, cell-based; outline: as §4
[28] = system: CEM-DNR; test: Cytotoxicity against human CEM-DNR cells assessed as reduction in cell viability incubated for 72 hrs by MTS assay; assay type: functional, cell-based
[29] = system: U2OS; test: Cytotoxicity against human U2OS cells assessed as reduction in cell viability incubated for 72 hrs by MTS assay; assay type: functional, cell-based
[30] = system: CCRF-CEM; test: Induction of apoptosis in human CCRF-CEM cells assessed as reduction in Bcl-2 expression at 5 time of IC50 incubated for 24 hrs by Western blot analysis; assay type: functional, cell-based; outline: as §2
[31] = Cytotoxicity against human BJ cells assessed as reduction in cell viability incubated for 72 hrs by MTS assay; assay type: toxicity, cell-based
[32] = Metabolic stability in human liver microsomes assessed as compound remaining at measured at 30 mins in presence of NADPH by RF-MS analysis; assay type: ADME, Microsome; conditions: read-out: Stability; outline: as §5
[33] = system: CCRF-CEM; test: Induction of apoptosis in human CCRF-CEM cells assessed as viable cells at 5 time IC50 incubated for 24 hrs by Annexin V and propidium iodide staining based flow cytometry analysis (reference value: 98%); assay type: functional
[34] = system: CCRF-CEM; test: Induction of apoptosis in human CCRF-CEM cells assessed as late apoptotic cells at 5 time IC50 incubated for 24 hrs by Annexin V and propidium iodide staining based flow cytometry analysis (reference value: 0.5%); assay type: functional
[35] = system: CCRF-CEM; test: Antiproliferative activity against human CCRF-CEM cells assessed as inhibition of RNA synthesis at 5 time of IC50 by BrdU incorporation assay; assay type: functional, cell-based; conditions: in the assay text read “BrU incorporation assay” for “BrdU incorporation assay”; outline: as §1
[36] = system: HCT 116 TP53(-/-); test: Cytotoxicity against human HCT116-p53-null cells assessed as reduction in cell viability incubated for 72 hrs by MTS assay; assay type: functional, cell-based
[37] = Apparent permeability of the compound across apical to basolateral side in human Caco-2 cells assessed as compound recovery; assay type: ADME, cell-based; conditions: read-out: Activity; outline: as §4
[38] = Stability in human plasma assessed as compound remaining measured 60 mins by RF-MS analysis; assay type: ADME, cell-free; conditions: read-out: Stability; outline: as §3
[39] = Stability in human plasma assessed as compound remaining measured 15 mins by RF-MS analysis; assay type: ADME, cell-free; conditions: read-out: Stability; outline: as §3

Row | fraction unbound at 10 µM [2] | remaining at 2 h [14] [%] | efflux ratio [16] | remaining at 1 h [18] [%] | remaining at 0.25 h [19] [%] | remaining at 0.5 h [21] [%] | Structure (SMILES) | IC50 [1] [µM] | Activity [3] | IC50 [4] [µM] | Activity [5] [%] | Activity [6] [%] | Activity [8] [%] | IC50 [9] [µM] | IC50 [10] [µM] | Activity [11] [%] | Activity [12] | Activity [13] [%] | Activity [15] [%] | IC50 [17] [µM] | IC50 at 72 h [20] [µM] | further results
1 | 0.135 | 93.6 | 26 | 70 | 100 | 99.2 | C=C(C)[C@@H]1CC[C@]2(C(=O)O)CC[C@]3(C)[C@H](CC[C@@H]4[C@@]5(C)Cc6c(C(F)(F)F)cc(=O)oc6C(C)(C)[C@@H]5CC[C@]43C)[C@@H]12 | 4 | Active | 10 | 90.9 | 0 | 5.3 | 22 | 16 | 3.7 | Active | 17.3 | 4.4 | 13 | 28 | Activity [7]: Active; Activity [22]: 0.1%; efflux ratio [23]: 28.4; recovery at 1 h, 10 µM [24]: 70.7%; Papp at 1 h, 10 µM [25]: 0.14 ×10⁻⁶ cm/s; Activity [26]: 30.2%; Papp [27]: 0.04 ×10⁻⁶ cm/s; IC50 [28]: 7.8 µM; IC50 [29]: 18 µM; Activity [30]: Active; IC50 at 72 h [31]: > 50 µM; remaining at 0.5 h [32]: 86%; Activity [33]: 51.2%; Activity [34]: 31.5%; Activity [35]: Active; IC50 [36]: 15 µM; recovery [37]: 104%; remaining at 1 h [38]: 102%; remaining at 0.25 h [39]: 99.9%
2 | 0.184 | 93.8 | 6.95 | 76 | 91 | 96.7 | C=C(C)[C@@H]1CC[C@]2(C(=O)O)CC[C@]3(C)[C@H](CC[C@@H]4[C@@]5(C)Cc6c(C(F)(F)F)cc(C(=O)OC)c(C(=O)OC)c6C(C)(C)[C@@H]5CC[C@]43C)[C@@H]12 | 3.8 | Active | > 50 | 92.9 | 0 | 4.3 | 18 | 18 | 2.8 | Active | 8.5 | 2.4 | 23 | > 50 | Activity [22]: 0%; efflux ratio [23]: 5.62; recovery at 1 h, 10 µM [24]: 71.2%; Papp at 1 h, 10 µM [25]: 4.46 ×10⁻⁶ cm/s; Activity [26]: 38.1%; Papp [27]: 1.73 ×10⁻⁶ cm/s; IC50 [28]: > 50 µM; IC50 [29]: 17 µM; Activity [30]: Active; IC50 at 72 h [31]: > 50 µM; remaining at 0.5 h [32]: 102%; Activity [33]: 87.3%; Activity [34]: 4.2%; IC50 [36]: 13 µM; recovery [37]: 75.8%; remaining at 1 h [38]: 96.2%; remaining at 0.25 h [39]: 103%
